How the values were obtained:
[1] = biological target: T1, Vesicular acetylcholine transporter (Homo sapiens, UniProt Q16572); assay: Displacement of [3H]vesamicol from human vesicular acetylcholine transporter expressed in rat PC12 cells by liquid scintillation spectrometry; assay type: cell-based, PC-12
T1 sequence (Q16572 whole entry): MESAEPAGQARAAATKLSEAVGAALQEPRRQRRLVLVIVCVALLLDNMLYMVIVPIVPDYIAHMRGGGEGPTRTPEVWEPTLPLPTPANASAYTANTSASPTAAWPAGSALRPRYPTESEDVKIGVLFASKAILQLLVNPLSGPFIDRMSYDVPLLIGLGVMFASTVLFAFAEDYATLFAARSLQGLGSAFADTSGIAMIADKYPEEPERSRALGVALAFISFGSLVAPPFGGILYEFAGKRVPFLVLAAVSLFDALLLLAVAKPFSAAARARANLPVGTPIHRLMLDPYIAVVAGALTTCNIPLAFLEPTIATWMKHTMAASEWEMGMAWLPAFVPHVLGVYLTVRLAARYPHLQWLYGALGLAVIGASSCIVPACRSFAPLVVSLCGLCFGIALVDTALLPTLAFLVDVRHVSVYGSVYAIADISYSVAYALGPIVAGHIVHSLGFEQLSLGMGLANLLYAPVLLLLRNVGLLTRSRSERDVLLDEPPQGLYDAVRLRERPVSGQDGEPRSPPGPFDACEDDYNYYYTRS

[2] = biological target: Sigma non-opioid intracellular receptor 1 (Cavia porcellus, UniProt Q60492); assay: Displacement of [3H](+)-pentazocine from sigma1 receptor in guinea pig brain membrane by liquid scintillation counting; assay type: cell membranes
[3] = Displacement of [3H]DTG from sigma2 receptor in rat liver membrane; assay type: cell membranes
Procedure, shortened: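 Rat liver membrane homogenate (~300 μg protein) incubated 2 h at room temperature with ~5 nM [3H]DTG plus 1 μM (+)-pentazocine to mask σ1 sites. Haloperidol 10 μM defines nonspecific binding. Filtered and counted.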

[4] = Selectivity ratio of Ki for human vesicular acetylcholine transporter to Ki for sigma1 receptor in guinea pig brain membrane; assay type: cell membranes

Sequence of Sigma non-opioid intracellular receptor 1 (Q60492 whole entry): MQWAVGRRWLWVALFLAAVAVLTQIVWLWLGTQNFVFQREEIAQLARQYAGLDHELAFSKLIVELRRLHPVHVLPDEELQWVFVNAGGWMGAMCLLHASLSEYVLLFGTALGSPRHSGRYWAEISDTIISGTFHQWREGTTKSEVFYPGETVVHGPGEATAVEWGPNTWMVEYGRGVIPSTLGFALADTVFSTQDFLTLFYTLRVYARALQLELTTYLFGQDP

Row | Compound | Ki [1] [nM] | Ki [2] [nM] | Ki [3] [nM] | Ratio Ki [4] | Kd [1] [nM]
1 | O=C(c1ccccc1)C1CCN([C@@H]2Cc3ccccc3C[C@H]2O)CC1 (racemic) | 4.3 | 220 | 320 | 51 | –
2 | O=C(c1ccc(Br)cc1)C1CCN([C@@H]2Cc3ccccc3C[C@H]2O)CC1 (racemic) | 0.25 | 298 | 593 | 1190 | –
3 | O[C@@H]1Cc2cccc(OC/C=C/I)c2C[C@H]1N1CCC(c2ccccc2)CC1 | 0.45 | – | – | – | –
4 | O[C@@H]1CC[C@H](OCc2ccc(F)cc2)C[C@H]1N1CCC(c2ccccc2)CC1 | 10.7 | 30.6 | 18.5 | – | –
5 | O[C@@H]1Cc2cccc(OCCCF)c2C[C@H]1N1CCC(c2ccccc2)CC1 | 0.77 | – | – | – | –
6 | O=C(c1ccc(F)cc1)C1CCN([C@@H]2Cc3ccccc3C[C@H]2O)CC1 (stereo in doubt; (-)-9e) | – | – | 319 | – | –
7 | O[C@@H]1C[C@H](OCc2ccc(F)cc2)CC[C@H]1N1CCC(c2ccccc2)CC1 | 330 | 21.3 | 15.8 | – | –
8 | O[C@@H]1CCN(Cc2ccc(F)cc2)C[C@H]1N1CCC(c2ccccc2)CC1 | 0.22 | 21.6 | 35.9 | 98 | –
9 | O=C(c1ccc([N+](=O)[O-])cc1)C1CCN([C@@H]2Cc3ccccc3C[C@H]2O)CC1 (racemic) | 0.48 | – | – | – | –
10 | NCC1(c2ccccc2)CCN([C@@H]2Cc3c(I)cccc3C[C@H]2O)CC1 | – | – | – | – | 3
11 | O=C(c1ccc(F)cc1)C1CCN([C@@H]2Cc3ccccc3C[C@H]2O)CC1 (racemic) | – | – | 251 | – | –
12 | O[C@@H]1CCCC[C@H]1N1CCC(c2ccccc2)CC1 [VESAMICOL] | – | – | 34.5 | – | –
13 | O=C(c1ccc(F)cc1)C1CCN([C@@H]2Cc3ccccc3C[C@H]2O)CC1 (stereo in doubt; (+)-9e) | – | – | 278 | – | –
